Source: PubChem BioAssay
An excerpt weighted towards active compounds, which were near 2.6% of everything screened.
VIM-2 inh: blocks Pseudomonas aeruginosa VIM-2 metallo-beta-lactamase; purified VIM-2, nitrocefin hydrolysis, epi-absorbance fluorescence; inhibition, % at 5.6 µM; 290,000 compounds, 0.89% hits;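 active = inhibition above the mean of all tested compounds plus 3 SD, cutoff set per screening run, cut at about 7.5% in these data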;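 note: red hydrolysis product quenches plate fluorescence so inhibitors raise well fluorescence; 0% = enzyme with DMSO and 100% = DMSO without enzyme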
IMP-1 inh: blocks Pseudomonas aeruginosa IMP-1 metallo-beta-lactamase; inhibition, % at 5.6 µM; 290,000 compounds, 0.45% hits; purified IMP-1, nitrocefin hydrolysis, epi-absorbance fluorescence;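 active = inhibition above the mean plus 3 SD of all compounds in the same screening run, cut at about 4.5% in these data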;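 note: 0% = IMP-1 with DMSO and 100% = DMSO wells lacking enzyme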
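Material – recombinant IMP-1 enzyme, purified · Amount – IMP-1 0.2 nM before substrate addition · Medium – HEPES buffer pH 7.1 with ZnSO4 and Brij 35 · Timing – 25 °C, 15 min preincubation, 25 min reaction · Measured by – plate fluorescence quenching by hydrolysis product, ex 480/em 530 nm · Read-out – percent enzyme inhibition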
RanGTP-Impb inh: inhibitors of RanGTP-importin-beta interaction, primary screen, biochemical, FRET, CFP-Ran, YFP-importin-beta, homogeneous; cell-free CFP-Ran/YFP-importin-beta FRET ratio; 300,000 compounds, 1.1% hits; inhibition, % (test concentration not listed); AID 2216;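 active = more than half of the replicate wells show a fall in the fluorescence ratio signal beyond about 16%, limit read from the data, passing the limit was not always enough; inconclusive = exactly half of the replicate wells pass the set limit; inactive = fewer than half of replicates pass the limit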;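 note: 0% = DMSO wells and 100% = Ran loaded with GDP instead of GTP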
Runt-CBFb FRET: Runt domain-CBFb interaction inhibition; Q01196+Q13951; 220,000 compounds, 0.46% hits; Cerulean-Runt/Venus-CBFb FRET ratio 530/480, 1 h; inhibition, % at 20 µM;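 active = inhibition over about 50% at 20 µM in the single-dose screen, limit read from the data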;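 note: 0% = DMSO wells and 100% = excess unlabeled CBFb competitor control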
Target sequence (Q01196 whole entry, looked up, the tested form may be a part): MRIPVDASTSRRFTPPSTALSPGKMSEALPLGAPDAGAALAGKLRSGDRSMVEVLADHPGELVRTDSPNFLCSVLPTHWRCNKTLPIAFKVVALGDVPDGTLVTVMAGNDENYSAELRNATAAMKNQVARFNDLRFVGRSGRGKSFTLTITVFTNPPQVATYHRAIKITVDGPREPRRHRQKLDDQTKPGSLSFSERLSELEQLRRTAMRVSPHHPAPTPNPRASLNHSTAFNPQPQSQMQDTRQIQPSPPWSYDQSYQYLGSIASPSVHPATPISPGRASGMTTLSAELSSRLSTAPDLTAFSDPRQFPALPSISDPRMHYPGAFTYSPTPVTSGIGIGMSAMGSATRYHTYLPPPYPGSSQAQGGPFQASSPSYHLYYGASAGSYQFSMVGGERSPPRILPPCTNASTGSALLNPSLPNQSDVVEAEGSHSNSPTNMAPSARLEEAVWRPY
Target sequence (Q13951 whole entry, looked up, the tested form may be a part): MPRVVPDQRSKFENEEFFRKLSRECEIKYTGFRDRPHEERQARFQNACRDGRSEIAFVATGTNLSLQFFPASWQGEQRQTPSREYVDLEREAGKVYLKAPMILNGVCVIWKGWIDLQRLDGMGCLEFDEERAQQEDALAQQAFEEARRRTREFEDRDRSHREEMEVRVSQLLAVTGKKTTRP
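Doses: 20 µM compound in 1% DMSO | Material: Cerulean-labeled Runt domain protein | Amount: Each fluorescent fusion protein 100 nM | Schedule: Two 1 h room-temperature incubations shielded from light | Measured by: FRET fluorescence | Evaluation: Loss of energy transfer signal | Controls: Unlabeled CBFb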
Runt-SMMHC FRET: blocks binding of human RUNX1 Runt domain to CBFb-SMMHC; Q01196+Q13951; Cerulean-Runt/Venus-CBFb-SMMHC FRET ratio 530/480, 1 h; inhibition, % at 20 µM; 220,000 compounds, 0.74% hits; AID 1434;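 active = mean inhibition across duplicate retests at 20 µM reaching about 50%, limit read from the data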;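 note: 0% = DMSO wells and 100% = wells with excess untagged CBFb-SMMHC; inhibitors lower the FRET ratio by blocking Runt binding to CBFb-SMMHC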
Runt-CBFb TRFRET: disrupts human RUNX1 Runt domain binding to CBFb; inhibition, % at 20 µM; shares compounds with Runt-CBFb FRET; TR-FRET RUNX1 Runt domain-CBFb binding; 480 compounds, 20% hits; in the data active = inhibition above about 40%
An asterisk follows results filed as active; ? = inconclusive; . = not tested or not shown.

SMILES	VIM-2 inh	IMP-1 inh	RanGTP-Impb inh	Runt-CBFb FRET	Runt-SMMHC FRET	Runt-CBFb TRFRET
CCOC(=O)c1c(-c2ccccc2)oc2ccc(OC(C)=O)cc12	-4	-3	-2	52*	-1	29
C=CCSc1nc(N2CCOCC2)c2c(c1C#N)CC(C)(C)N(C)C2	-2	-4	?	16	12	.
Cc1ccn(-c2cc(O)c(-n3ccc(C)n3)cc2O)n1	2	-2	8	64*	25	37
CCN1CCN(c2nc(C)nc3c2sc(=S)n3C)CC1	5	-4	.	53*	38	-1
Cc1ccc(NC(=O)Nc2c(Cl)cccc2Cl)cn1	-1	-1	?	-1	-3	.
Cc1nn(C(C)C(=O)NC2CCCCCC2)c(=O)c2nn(-c3ccccc3)c(C)c12 (stereo not given)	-1	-3	2	.	.	.
COc1ccc(-n2ccnc(SCC(=O)NCc3ccc(C)cc3)c2=O)cc1Cl	.	.	-1	.	.	.
Nn1c(SCc2ccccc2)nc2ccccc21	-2	-4	1	.	.	.
COC(=O)C1=CN(CCOC23CC4CC(CC(C4)C2)C3)C=C(C(=O)OC)C1c1ccsc1	-9	-5	2	14	34	.
CNC(=S)N(Cc1cc2ccc(OC)cc2[nH]c1=O)CC1CCCO1 (stereo not given)	-4	-3	7	63*	40	26
COc1ccc(C(=O)Oc2ccc3oc(=O)sc3c2)cc1	-4	-1	1	65*	40	0
Cc1cccn2c(=O)c3cc(C#N)c(=N)n(CC4CCCO4)c3nc12 (stereo not given)	0	-4	.	.	.	.
O=C(Cn1c(=O)oc2ccccc21)Nc1n[nH]c(=S)s1	-4	-2	0	54*	22	63*
CNC(=O)/C(C#N)=C/c1c(N(Cc2ccccc2)Cc2ccccc2)nc2ccccn2c1=O	-3	-4	1	63*	90*	3
COc1ccc(N2C(=O)C(Cl)=C(Oc3cccc(OC)c3)C2=O)cc1	-2	-3	.	57*	44	43*
CCOc1ccc2nc(NCCCNC(=O)c3cc(OC)c(OC)c(OC)c3)c(C#N)cc2c1	2	-1	135*	60*	81*	7
OCCNCc1c(OCc2ccc(Cl)cc2)ccc2ccccc12	-1	-5	4	.	.	.
CC(=O)Oc1cc2oc(=O)cc(C)c2cc1Cl	-3	-4	13	79*	113*	-57
CC(=O)c1ccc(S(=O)(=O)NCc2ccc(C(=O)NCC(c3ccccc3)N(C)C)cc2)cc1 (stereo not given)	-3	-2	3	.	.	.
Cc1c(-c2cc[n+]([O-])cc2)oc2ccc(Br)cc2c1=O	3	-3	-2	-1	2	.
O=C(Nc1ccccn1)c1ccc2ccccc2c1O	-3	-4	-2	.	.	.
Cc1ccc(C(=O)/C=C/C(=O)c2ccc(C)cc2)cc1	4	-1	3	54*	50	19
CCCN(C1CCS(=O)(=O)C1)S(=O)(=O)c1ccc(F)cc1 (stereo not given)	.	.	-1	.	.	.
CN(/N=C/c1cccnc1)C1=NS(=O)(=O)c2ccccc21	5	-3	-1	2	0	.
O=C(Nc1c(C(=O)N2CCOCC2)cnn1-c1ccccc1)c1ccccc1F	-2	-3	0	.	.	.
SMILES	VIM-2 inh	IMP-1 inh	RanGTP-Impb inh	Runt-CBFb FRET	Runt-SMMHC FRET	Runt-CBFb TRFRET
CC(=O)c1c(C)n(-c2cccc(Cl)c2)c2ccc(O)cc12	0	-1	1	.	.	.
CCOc1ccc(C2=CSC3=NCCN23)cc1Cl	0	-1	4	.	.	.
CC(C)Cn1c(N)c(C(=O)NCC2CCCO2)c2nc3ccccc3nc21 (stereo not given)	-1	-3	82*	52*	58*	31
O=C(CN1CCN(c2ccccc2)CC1)Nc1cccc(C(F)(F)F)c1	-1	-5	9	59*	-1	-16
CN1c2ccsc2C(O)=C(C(=S)Nc2ccccc2)S1(=O)=O	-5	-3	89*	53*	91*	34
Cc1ccc(C2OC34CCCCCC3C(C#N)(C(=N)O4)C2(C#N)C#N)cc1 (stereo not given)	0	-1	34*	52*	99*	30
N=c1oc2ccc3ccccc3c2cc1-c1nnc2n1CCCCC2	-2	-3	.	52*	108*	-6
Cc1cccc(C2NC(=O)c3c(sc(C)c3C)N2)c1O (stereo not given)	1	-1	-2	51*	4	-17
Cc1ccc2c(C)c(C(=O)N3CCCC(C(N)=O)C3)oc2c1C (stereo not given)	1	1	4	.	.	.
CC1(C)CC(=O)C2=C(C1)Nc1[nH]c(=S)[nH]c(=O)c1C2c1ccccc1 (stereo not given)	-4	-3	4	50*	59*	12
O=C1CC(N2CCC(O)(c3ccc(Cl)cc3)CC2)C(=O)N1Cc1ccc(N2CCCC2=O)cc1 (stereo not given)	-3	-2	2	66*	-3	-13
O=C(c1ccccc1Cl)c1c(O)c2ccccc2oc1=O	.	.	3	.	.	.
COc1ccc(C=O)c(OC)c1	-1	-3	-3	-1	1	.
OCc1ccccc1SSc1ccccc1CO	.	.	3	.	.	.
N#C/C(=C/c1ccc(O)c(O)c1)C(=O)NCc1ccc(Cl)cc1	-1	0	7	.	.	.
COc1ccc(C2C(C(N)=O)=C(C)Nc3nc(CCCO)nn32)cc1OC (stereo not given)	-5	-5	6	.	.	.
Cc1ccc(S(=O)(=O)NC(C(=O)Oc2cc3oc(=O)cc(C)c3cc2Cl)C(C)C)cc1 (stereo not given)	1	1	?	61*	115*	53*
Cc1cc(Nc2cccc(C(=O)O)c2)n2ncnc2n1	-2	-7	6	.	.	.
Nc1c(C(=O)NCCN2CCOCC2)c2nc3ccccc3nc2n1CCc1ccccc1F	-5	-4	93*	70*	61*	24
O=C(O)CSc1c2c(nc3cc(C(=O)N4CCOCC4)ccc13)CCCC2	-1	-4	31*	59*	102*	31
CC(=O)N1CCN(C2=NC(=O)/C(=C/c3ccc(OS(=O)(=O)c4ccccc4)cc3)S2)CC1	0	-4	5	.	.	.
Cc1sc2nc(COC(=O)c3ccc(O)cc3)[nH]c(=O)c2c1C	-1	-2	-2	0	-1	.
CCOC(=O)c1cc2c(=O)n3ccccc3nc2n(CCOC)c1=NC(=O)C(C)(C)C	0	0	77*	77*	-16	-7
O=C1c2ccccc2-c2c1cccc2C(=O)N(CCO)CCO	-2	-2	-3	75*	-1	-26
CCOC(=O)c1cnc2ccc(Cl)cc2c1NCCN(C)C	-3	-5	?	64*	46	2
